A selection: hits, their analogues and other compounds. The true share with any hit is near 4.7%.
MrgX1 ag: agonists of human MrgX1 receptor, primary screen, HEK293 cells, Fluo-4 calcium flux. Mas-related G-protein coupled receptor member X1 (Homo sapiens), Q96LB2. Fluo-4 calcium fluorescence, agonist mode; active compounds read high. B-score at 10 µM. hit rate 0.44% among 310,000. AID 588627, 2011;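 active means calcium response B-score plate-corrected fluorescence ratio at least 3 library SD, with starting fluorescence B-score inside 5 SD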
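Assay system: MrgX1-expressing HEK293 cells / Amount: fifteen thousand cells per well / Doses: test compound in the initial addition of three / Timing: cells plated overnight, dye loaded 0.5 h 37 °C, 0.5 h room temperature / Technique: kinetic calcium dye fluorescence, Fluo-4 NW / Control set: positive and negative controls per plate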
MrgX1 antagonist: antagonists of human MrgX1 receptor, primary screen, HEK293 cells, Fluo-4 calcium flux; Mas-related G-protein coupled receptor member X1 (Homo sapiens), Q96LB2; BAM8-22 antagonism; active compounds read low; B-score at 10 µM; hit rate 1.3% among 310,000;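 active means calcium-response B-score plate-corrected more than 3 library SD below zero, starting fluorescence within 5 deviations, no agonist response on first addition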;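 further: peak minus trough fluorescence over baseline after final BAM8-22 challenge near maximal dose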
RGS4 inh: RGS4 inhibitors, primary screen, cell-based, HEK293 M3R inducible RGS4, calcium flux; Fluo-4 calcium flux; active compounds read high; triggered by carbachol at its EC20; B-score at 10 µM; hit rate 0.45% among 310,000;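 active means B-score, a plate-corrected calcium signal, over three deviations above library mean, with baseline fluorescence within five deviations of library mean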;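 further: RGS4 expression induced by doxycycline in cells with stable M3 receptor; B-score is computed from the integrated fluorescence ratio over baseline after carbachol; higher B-score means a larger calcium signal and so more RGS4 inhibition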
KCC2 mod: KCC2 cotransporter modulators, thallium flux, primary screen, cell-based, HEK293 KCC2, FluoZin-2 fluorescence, MLSMR | hit rate 2.2% among 190,000 | KCC2 cells, thallium flux FluoZin-2 fluorescence | AID 1456, 2008 | B-score of Tl+ flux slope (higher = more flux/activation; lower = inhibition) at 10 µM;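 active means thallium flux slope and its plate-corrected score both differing from the plate sample mean at a set confidence after two filtering rounds, in either direction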;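 further: slope of fluorescence scaled to starting intensity during 10 to 20 s after thallium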
Target sequence (Q9H2X9 whole entry, looked up): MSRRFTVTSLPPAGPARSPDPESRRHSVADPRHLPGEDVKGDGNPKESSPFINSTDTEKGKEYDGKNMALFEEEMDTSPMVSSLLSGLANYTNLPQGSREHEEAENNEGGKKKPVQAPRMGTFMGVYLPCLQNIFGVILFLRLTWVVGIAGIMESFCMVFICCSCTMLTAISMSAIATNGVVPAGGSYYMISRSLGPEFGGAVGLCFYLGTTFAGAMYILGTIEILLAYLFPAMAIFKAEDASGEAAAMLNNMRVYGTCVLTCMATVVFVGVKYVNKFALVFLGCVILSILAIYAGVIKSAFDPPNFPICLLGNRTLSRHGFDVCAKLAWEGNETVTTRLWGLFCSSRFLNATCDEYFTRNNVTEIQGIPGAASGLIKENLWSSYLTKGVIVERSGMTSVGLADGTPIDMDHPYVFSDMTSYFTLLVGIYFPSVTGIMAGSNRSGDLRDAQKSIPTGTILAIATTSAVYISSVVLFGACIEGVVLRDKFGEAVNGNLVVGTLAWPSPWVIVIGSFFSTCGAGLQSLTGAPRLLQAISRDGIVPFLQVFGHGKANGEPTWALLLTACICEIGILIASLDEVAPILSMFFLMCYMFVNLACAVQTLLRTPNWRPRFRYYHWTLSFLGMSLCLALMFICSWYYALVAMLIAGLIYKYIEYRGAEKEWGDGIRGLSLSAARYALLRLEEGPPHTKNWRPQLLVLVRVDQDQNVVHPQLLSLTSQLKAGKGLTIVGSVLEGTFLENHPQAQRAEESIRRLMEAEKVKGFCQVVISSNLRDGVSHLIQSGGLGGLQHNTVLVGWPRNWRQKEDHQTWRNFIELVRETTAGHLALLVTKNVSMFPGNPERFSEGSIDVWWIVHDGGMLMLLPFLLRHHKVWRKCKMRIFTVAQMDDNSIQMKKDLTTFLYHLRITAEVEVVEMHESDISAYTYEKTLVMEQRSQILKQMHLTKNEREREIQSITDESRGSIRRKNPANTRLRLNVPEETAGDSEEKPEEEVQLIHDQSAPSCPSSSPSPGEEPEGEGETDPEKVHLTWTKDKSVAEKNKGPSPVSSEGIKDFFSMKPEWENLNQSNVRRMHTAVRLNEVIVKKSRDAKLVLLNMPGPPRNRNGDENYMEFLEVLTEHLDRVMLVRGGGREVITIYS
RGS4 pot: RGS4 potentiators or activators, primary screen, cell-based, HEK293 M3R inducible RGS4, calcium flux; carbachol calcium flux Fluo4; active compounds read low; B-score at 10 µM; hit rate 0.92% among 310,000;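 active means B-score of the integrated calcium signal more than 4 SD below the library mean, with starting fluorescence not abnormally high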;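 further: negative B-score means reduced calcium response which marks RGS4 activation or potentiation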
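test system = HEK293 cells with stable M3R and inducible RGS4 | schedule = recording 10 s baseline at 1 Hz, 100 s post-agonist | technique = Fluo4-AM (2 µM) calcium-flux fluorescence, kinetic read | measure = Agonist-evoked peak-minus-minimum fluorescence over baseline, integrated ratio, B score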
MrgX1 PAM: positive allosteric modulators of MrgX1, primary screen, HEK293 cells, Fluo-4 calcium flux; Mas-related G-protein coupled receptor member X1 (Homo sapiens), Q96LB2; FDSS; active compounds read high; B-score at 10 µM; hit rate 0.63% among 310,000; AID 588675, 2011;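 active means plate-corrected calcium response at least 3 library SD above typical, normal starting fluorescence, not activating the receptor alone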;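 further: compound read alongside a low EC10 to EC30 dose of BAM8-22 agonist; peak minus trough fluorescence over baseline measured at the second addition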
* marks the source's active call; other numbers are inactive results; i = inactive; nt = no result given.

SMILES	MrgX1 ag	MrgX1 antagonist	RGS4 inh	KCC2 mod	RGS4 pot	MrgX1 PAM
O=C(N/N=C/c1ccc(Cl)c([N+](=O)[O-])c1)c1cnccn1	i	-4.67*	i	-0.0577	i	i
CC[C@@H](C)[C@H](NC(=O)OC(C)(C)C)c1nnc(S(=O)(=O)Cc2cc(C)ccc2C)o1	i	i	i	-6.42*	i	7.07*
COc1cc(N/C=C(\C(C)=O)c2ccccc2)cc(OC)c1	30*	i	nt	nt	nt	i
Cn1c(C(=O)Nc2ccc3c(c2)OCCO3)cc2c(=O)n(C)c3ccccc3c21	i	i	i	nt	-7.18*	i
Cc1ccc(N2C(=O)c3cccc4c([N+](=O)[O-])ccc(c34)C2=O)c2cccnc12	i	i	i	0	i	i
Cc1cccc(C)c1NC(=O)CSC(=O)c1sc2ccccc2c1Cl	i	i	i	0.402	i	i
CCC(=O)N1c2ccc(C)cc2C2=NNC(=S)NC21O (centres undefined)	i	i	i	5.36*	i	i
CCCN1CCN(C(=O)Nc2ccc(C(=O)OCC)cc2)CC1	i	i	i	0.879	i	i
COc1ccc(Nc2nnc(SC(C(=O)Nc3cc(C)ccc3C)c3ccccc3)s2)cc1 (centres undefined)	i	i	i	-0.235	i	i
S=c1[nH]nc(-c2ccco2)n1/N=C/c1cccs1	i	i	i	2.31	i	i
Cc1cc(NC(=O)CSc2nnc(N)s2)c([N+](=O)[O-])cc1C	i	-7.05*	i	0.0175	i	i
C=CCN1C(=O)/C(=C/c2ccc(O)c(OC)c2)S/C1=N/c1nccs1	i	i	i	0.45	i	9.04*
COC(=O)c1cc(S(=O)(=O)NCCCN2CCCC2=O)cn1C	i	i	i	nt	i	i
Cc1cc(C(F)(F)F)c(C#N)c(Sc2ccccc2)n1	i	i	i	nt	i	9.59*
CCn1cc(C2=NOC(C(=O)Nc3cccc(C(C)=O)c3)C2)c(C)n1 (centres undefined)	i	-4.82*	i	nt	i	i
O=C(O)c1cc(N=Cc2c(O)c3ccccc3oc2=O)ccc1O	i	i	i	nt	i	i
CN(C)S(=O)(=O)c1cccc(C(=O)OCC(=O)Nc2sccc2C(N)=O)c1	i	-4.97*	i	-1.25	i	i
COc1ccc(NS(=O)(=O)c2cccc(C(=O)N(C)Cc3ccc(SC)cc3)c2)cc1	i	i	i	nt	i	i
C=C1C(=O)O[C@H]2[C@H]1[C@@H](O)CC(=C)[C@@H]1CC(=O)[C@@H](C)[C@H]21	i	i	6.66*	nt	i	i
COc1cccc(N/C(SCc2ccccc2C)=C(/C#N)C(=O)NCc2cccs2)c1	i	i	i	0.415	i	i
Cc1cc(=O)cc(C)n1-c1ccccc1Br	i	i	i	nt	i	i
CCN1CCCC1CNC(=O)CCNC(=O)c1cc(OC)c(OC)c(OC)c1 (centres undefined)	i	-6.5*	i	0.626	i	i
O=C(N/N=C/c1ccccn1)c1[nH]c2ccc([N+](=O)[O-])cc2c1-c1ccccc1	i	-5.14*	i	2.74	i	i
COc1cc(/C=C2\NC(=S)N(C)C2=O)ccc1O	i	i	i	-1.16	i	i
Cn1c(C(=O)NC2CC2)cc2c(=O)n(C)c3ccccc3c21	i	i	i	-2	i	i
SMILES	MrgX1 ag	MrgX1 antagonist	RGS4 inh	KCC2 mod	RGS4 pot	MrgX1 PAM
CC1CCN(C(=O)c2ccc3c(c2NCCO)C(=O)c2ccccc2C3=O)CC1	i	i	i	nt	i	9.9*
CN(C)S(=O)(=O)c1ccc2c(c1)C(=NO)c1cc(S(=O)(=O)N(C)C)ccc1-2	i	i	i	nt	i	i
CCn1c(O)c(/C=N/N=C/c2ccccc2)c2ccc(C3=NNC(=O)CC3)cc21	i	-4.76*	i	-0.492	i	i
COc1ccc(-c2csc3ncnc(NCCCO)c23)cc1	32.6*	i	i	nt	i	i
Cc1cc2nc(SCCOC(=O)Nc3ccccc3)nc(C)c2cc1C	i	i	i	0.368	i	i
Fc1cccc(Cc2noc(CN3CCCN(C4Cc5ccccc5C4)CC3)n2)c1	i	i	i	2.01	-7.45*	i
NNc1nc2ccccc2nc1C(F)(F)F	i	i	i	2.82	i	i
CCN(CC(=O)NCC(=O)Nc1ccc(Br)cc1C)Cc1ccccc1	i	i	i	nt	i	i
Cc1cccc(-c2nc(CNC(=O)c3ccco3)cs2)c1	i	i	i	nt	i	i
C/C(=N\N(Cc1ccccc1)c1ccccc1)c1ccncc1	i	i	i	-0.316	-9.2*	i
O=C(c1ccco1)N1CCN(C(=O)c2ccc(COc3ccc(Cl)cc3Cl)o2)CC1	i	i	i	-3.4*	i	i
O=c1c2cccnc2[nH]c(=S)n1Cc1ccccc1	i	i	i	5.49*	i	i
CCOc1ccc2nc(NC(=O)CN3C(=O)NC4(CCCC4)C3=O)sc2c1	i	i	i	nt	i	i
S=C(NCCC(c1ccccc1)c1ccccc1)Nc1cccc(Cl)c1	i	i	i	0.0824	-7.63*	i
O=C(c1ccccc1)C(Nc1ccccn1)c1ccccc1 (centres undefined)	i	i	i	0.752	-7.47*	i
COc1cc(Nc2cccc[n+]2C)cc(OC)c1OC	i	i	i	nt	i	i
COc1cccc(CN(C)C(=O)c2cc(-c3ccc(F)cc3)nc3ccccc23)c1	i	-15.2*	i	nt	-8.12*	i
Cc1c(NS(=O)(=O)c2ccc(N)cc2)c(=O)n(-c2ccccc2)n1C	i	i	i	nt	i	i
